The results in this text go back to ChEMBL document CHEMBL3227958, “A preliminary structure-activity study of the mixed-function oxidase inhibitor 7,8-benzoflavone” (J Med Chem, 1979).

Series [1] can be described thus: Stimulation of benzo(alpha)pyrene monooxygenase in phenobarbital-treated Sprague-Dawley rat liver microsomes using [3H]benzo(alpha)pyrene as substrate at 100 uM after 15 mins by liquid scintillation spectrometry. It counts as ADME. The following applies: 0.25 h. In outline: (§1)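 Single-concentration change in benzo[a]pyrene oxidation versus solvent controls, using phenobarbital-induced male Sprague-Dawley rat liver microsomes at 0.400 mg/mL protein. Conditions: 60 μM [3H]benzo[a]pyrene, NADPH-generating system, 15 min at 37 °C. Termination used ethanolic NaOH, then hexane extraction and scintillation counting of the lower phase, corrected with an ethanolic-NaOH-treated microsome blank. Three replicates.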
A general note: Liver microsomes are vesicles of endoplasmic reticulum, rich in cytochrome P450 enzymes.

A short description of series [2]: Inhibition of benzo(alpha)pyrene monooxygenase in phenobarbital-treated Sprague-Dawley rat liver microsomes using [3H]benzo(alpha)pyrene as substrate after 15 mins by liquid scintillation spectrometry. The following applies: read-out: I50. Summed up:
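Microsomes came from male Sprague-Dawley rats (60-80 g) given phenobarbital 80 mg/kg ip in saline on 3 days, then starved 24 h. The assay used 0.400 mg/mL protein, NADP/glucose 6-phosphate/G6PDH and 60 μM [3H]benzo[a]pyrene for 15 min at 37 °C. Hexane/alkali extraction was followed by scintillation counting, minus an ethanolic-NaOH-treated microsome blank. I50 used ≥4 inhibitor concentrations, log-dose plot, three replicates.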

Series [3] has as its system benzo(alpha)pyrene monooxygenase. The series can be described thus: Inhibition of benzo(alpha)pyrene monooxygenase in 3-methylcholanthrene-treated Sprague-Dawley rat liver microsomes using [3H]benzo(alpha)pyrene as substrate at 100 uM after 15 mins by liquid scintillation spectrometry. The following applies: liver microsomes from 3-methylcholanthrene-treated rats, probe [3H]benzo(alpha)pyrene. In outline: (§2)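 Percent inhibition or stimulation was measured at the single stated inhibitor concentration, relative to solvent-only controls. Hepatic microsomes were from 3-methylcholanthrene-pretreated male Sprague-Dawley rats, used at 0.200 mg/mL protein with an NADPH-generating system. Substrate was 60 μM [3H]benzo[a]pyrene, incubated 15 min at 37 °C. The reaction was stopped with NaOH in 80% ethanol, hexane-extracted, and the aqueous phase counted. Triplicate samples.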

A short description of series [4]: Inhibition of benzo(alpha)pyrene monooxygenase in 3-methylcholanthrene-treated Sprague-Dawley rat liver microsomes using [3H]benzo(alpha)pyrene as substrate after 15 mins by liquid scintillation spectrometry. The following applies: read-out: I50. Summed up:
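Liver microsomes from male Sprague-Dawley rats (60-80 g) given 3-methylcholanthrene 20 mg/kg ip in corn oil on 2 days, then starved 24 h. Run with 0.200 mg/mL protein, NADPH-generating system and 60 μM [3H]benzo[a]pyrene for 15 min at 37 °C. Hydroxylated products were taken into alkali and counted. I50 came from log concentration vs % activity, with at least four concentrations and triplicates.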

Series [5] can be described thus: Stimulation of benzo(alpha)pyrene monooxygenase in phenobarbital-treated Sprague-Dawley rat liver microsomes using [3H]benzo(alpha)pyrene as substrate at 99 uM after 15 mins by liquid scintillation spectrometry. It is filed as ADME. The following applies: 0.25 h. In outline:
as §1

The test system of series [6] is benzo(alpha)pyrene monooxygenase. The series can be described thus: Inhibition of benzo(alpha)pyrene monooxygenase in 3-methylcholanthrene-treated Sprague-Dawley rat liver microsomes using [3H]benzo(alpha)pyrene as substrate at 99 uM after 15 mins by liquid scintillation spectrometry. The following applies: liver microsomes from 3-methylcholanthrene-treated rats, probe [3H]benzo(alpha)pyrene. In outline:
as §2

For series [7] the test system is unchanged. As to the kind of experiment: Inhibition of benzo(alpha)pyrene monooxygenase in phenobarbital-treated Sprague-Dawley rat liver microsomes using [3H]benzo(alpha)pyrene as substrate at 100 uM after 15 mins by liquid scintillation spectrometry. The following applies: liver microsomes from phenobarbital-treated rats, probe [3H]benzo(alpha)pyrene. In outline: as §1

Series [8] can be described thus: Stimulation of benzo(alpha)pyrene monooxygenase in phenobarbital-treated Sprague-Dawley rat liver microsomes using [3H]benzo(alpha)pyrene as substrate at 98 uM after 15 mins by liquid scintillation spectrometry. The following applies: 0.25 h. It counts as ADME. Summed up:
as §1

Series [9] relates to benzo(alpha)pyrene monooxygenase. The series can be described thus: Inhibition of benzo(alpha)pyrene monooxygenase in phenobarbital-treated Sprague-Dawley rat liver microsomes using [3H]benzo(alpha)pyrene as substrate at 104 uM after 15 mins by liquid scintillation spectrometry. The following applies: liver microsomes from phenobarbital-treated rats, probe [3H]benzo(alpha)pyrene. Summed up: as §1

The nature of series [10]: Stimulation of benzo(alpha)pyrene monooxygenase in 3-methylcholanthrene-treated Sprague-Dawley rat liver microsomes using [3H]benzo(alpha)pyrene as substrate at 200 uM after 15 mins by liquid scintillation spectrometry. It counts as ADME. The following applies: 0.25 h. In outline: as §2
Series [11] can be described thus: Stimulation of benzo(alpha)pyrene monooxygenase in phenobarbital-treated Sprague-Dawley rat liver microsomes using [3H]benzo(alpha)pyrene as substrate at 200 uM after 15 mins by liquid scintillation spectrometry. It is filed as ADME. The following applies: 0.25 h. Summed up:
as §1

For series [12], the system named is benzo(alpha)pyrene monooxygenase. The series can be described thus: Inhibition of benzo(alpha)pyrene monooxygenase in phenobarbital-treated Sprague-Dawley rat liver microsomes using [3H]benzo(alpha)pyrene as substrate at 99 uM after 15 mins by liquid scintillation spectrometry. The following applies: liver microsomes from phenobarbital-treated rats, probe [3H]benzo(alpha)pyrene. Summed up:
as §1

In general, inhibition refers to the change of the read-out against control, counted positive when it falls. A higher inhibition goes with a strong effect. In series [1], `O=c1cc(-c2cccc([N+](=O)[O-])c2)oc2c1ccc1ccccc12` returned an Activity of 42%. Also, the IC50 in [2] and in [4] was above 100 µM each time. The compound further showed an inhibition at 0.25 h, 100 µM in [3] of 36%.
In series [5], `O=c1cc(-c2ccc([N+](=O)[O-])cc2)oc2c1ccc1ccccc12` had an Activity of 33%. This compound returned an inhibition at 0.25 h, 99 µM in [6] of 0%. Further, the IC50 in [2] and in series [4] was above 99 µM in each case.
With `COc1ccccc1-c1cc(=O)c2ccc3ccccc3c2o1`, the inhibition at 0.25 h, 100 µM in series [7] was 34%. Moreover, the IC50 was above 100 µM in [2] and 13 µM in series [4].
On to `COc1ccc(-c2cc(=O)c3ccc4ccccc4c3o2)cc1`, for which the inhibition at 0.25 h, 100 µM in [7] worked out at 0%; in series [3], 46%. Besides, the IC50 in series [2] and in [4] was above 100 µM in each case.
Take `COc1cccc(-c2cc(=O)c3ccc4ccccc4c3o2)c1`: the Activity in series [8] was 9%. Also, the IC50 in series [2] is above 98 µM; in series [4], 11 µM.
In turn, `O=c1cc(-c2ccc3ccccc3c2)oc2c1ccc1ccccc12` displayed an inhibition at 0.25 h, 100 µM in series [7] of 0%. In addition, the IC50 in [2] was above 100 µM; in [4], 11 µM.
Take `Nc1cc2c(=O)cc(-c3ccccc3)oc2c2ccccc12`: the values for the IC50 in [2] and in [4] were 82 µM and 31 µM, respectively.
Turning to `O=c1cc(-c2ccccc2)oc2c1cc(Br)c1ccccc12`, the IC50 in [2] and in [4] was above 97 µM each time.
In the case of `O=c1c(-c2ccccc2)coc2c1ccc1ccccc12`, the Activity in series [1] is on record as 6%. In addition, the IC50 in series [2] and in series [4] was above 100 µM throughout. For the same compound, the inhibition at 0.25 h, 100 µM in [3] is 18%.
Compound `c1ccc(-c2cc3ccc4ccccc4c3o2)cc1` showed an inhibition at 0.25 h, 104 µM in [9] of 34%. The IC50 in [2] and in [4] was above 104 µM in each case.
On to `O=c1cc(-c2ccccc2)oc2c1cc([N+](=O)[O-])c1ccccc12`, for which the Activity came out at 34% in series [10] and 43% in [11]. Moreover, the IC50 in series [2] and in series [4] was above 200 µM in each case.
For `O=c1cc(-c2ccc(Cl)cc2)oc2c1ccc1ccccc12`, in [12], the inhibition at 0.25 h, 99 µM was 0%. For the same compound, the IC50 was above 99 µM in series [2] and 13 µM in [4].
For the compound `O=c1cc(-c2ccccc2)oc2c1ccc1ccccc12` [ALPHA-NAPHTHOFLAVONE], the Activity in [1] was determined as 21%. Also, the IC50 in series [2] was above 100 µM; in [4] it was 10 µM.
